This passage reports inhibition, Activity and IC50 results from ChEMBL document CHEMBL3046214, “Friedelane triterpenes from Celastrus vulcanicola as photosynthetic inhibitors” (J Agric Food Chem, 2010).

Each structure is given as a SMILES string. Active and inactive are the calls of the source. No cut-off for these calls is given here.

The subject of test [1] is Lolium perenne. Put plainly: Inhibition of photosynthetic efficiency in Lolium perenne (perennial ryegrass) at 100 uM measured 48 hr post compound application. The test is classed as functional, organism-based. In a few lines: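 Greenhouse L. perenne sprayed 18 days after emergence (20 mM DMSO stock diluted into 0.05% Tween-20; vehicle-sprayed controls). Leaves dark-adapted 15 min, then excited with 3000 μmol photons m-2 s-1 red light (650 nm) from three LEDs. OJIP transients recorded at room temperature with a Handy PEA. PI(abs) and other parameters are shown on radar plots normalized to control.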

For test [2], the target named is Photosystem II protein D1 (Spinacia oleracea) (UniProt P69560). Put plainly: Inhibition of uncoupled photosystem II electron transport and partial reactions in Spinacia oleracea (spinach) leaves assessed as electron transport rate from water to SiMo at 100 uM measured per mg of chlorophyll relative to untreated control. Details: scale not given: the % may be the effect or the level left. The essentials:
(§1)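 Uncoupled partial PSII reaction from water to silicomolybdate, run in the PSII medium (sorbitol, KCl, MgCl2, KCN, 15 mM tricine-KOH pH 8.0, 6 mM NH4Cl, 20 μg Chl/mL, 1 min light). DCBQ/DBMIB were replaced by 200 μM SiMo plus 10 μM DCMU. Rates are in μequiv e-/h mg Chl, relative to control, three replicates.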

Test [3] has as its system Spinacia oleracea. Put plainly: Inhibition of photophosphorylation in Spinacia oleracea (spinach) leaves chloroplasts by titrimetry. The test is classed as functional. The conditions noted are these: read-out: I50. In a few lines:
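Intact spinach chloroplasts (20 μg Chl/mL) were osmotically broken in 3 mL of weakly buffered medium: 100 mM sorbitol, 10 mM KCl, 5 mM MgCl2, 0.5 mM KCN, 1 mM tricine-KOH pH 8.0, 50 μM MV and 1 mM ADP. ATP synthesis was taken from the medium alkalization rate in the linear part of illumination, calibrated by HCl back-titration, as μmol ATP (mg Chl)-1 h-1. I50 was obtained from concentration-activity plots; three replicates.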

The target in test [4] is Photosystem II protein D1 (Spinacia oleracea) (UniProt P69560). Put plainly: Inhibition of uncoupled photosystem II electron transport and partial reactions in Spinacia oleracea (spinach) leaves assessed as electron transport rate from water to SiMo at 300 uM measured per mg of chlorophyll relative to untreated control. Details: scale not given: the % may be the effect or the level left. In a few lines: as §1

Test [5] deals with Spinacia oleracea. Put plainly: Increase in Magnesium-transporting ATPase activity in Spinacia oleracea (spinach) leaves chloroplasts thylakoids at 200 uM. The essentials:
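Spinach chloroplasts were isolated in 350 mM sorbitol, 5 mM ascorbate, 20 mM MES pH 6.5, centrifuged at 3000g for 60 s, washed, and resuspended in 35 mM HEPES pH 7.6. Light-triggered Mg2+-ATPase activity of thylakoid membranes was measured as released inorganic phosphate. Ammonium chloride served as positive control.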

For test [6], the target named is Photosystem II protein D1 (Spinacia oleracea) (UniProt P69560). Put plainly: Inhibition of uncoupled photosystem II electron transport and partial reactions in Spinacia oleracea (spinach) leaves assessed as electron transport rate from water to DCPIP at 50 uM measured per mg of chlorophyll relative to untreated control. Also on record: scale not given: the % may be the effect or the level left.

For test [7] the target is unchanged. Put plainly: Inhibition of uncoupled photosystem II electron transport and partial reactions in Spinacia oleracea (spinach) leaves assessed as electron transport rate from water to DCPIP at 300 uM measured per mg of chlorophyll relative to untreated control. Details: scale not given: the % may be the effect or the level left.
The subject of test [8] is Physalis ixocarpa. Put plainly: Inhibition of photosynthetic efficiency in Physalis ixocarpa intact leaves assessed as effect on OJIP transients at 100 uM measured 24 hr post compound application. Format: functional, organism-based. In a few lines: (§2)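 P. ixocarpa plants sprayed 15 days after emergence (greenhouse, 25-30 °C; 20 mM DMSO stock diluted into 0.05% Tween-20; vehicle-sprayed controls). Leaves dark-adapted 15 min, then excited with 650 nm red LED light at 3000 μmol photons m-2 s-1. Chl a OJIP transients recorded with a Handy PEA at room temperature. PI(abs) is normalized to control; K-, J- and I-bands come from variable fluorescence difference curves; five replicates.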

In test [9] the target is Photosystem II protein D1 (Spinacia oleracea) (UniProt P69560). Put plainly: Inhibition of uncoupled photosystem II electron transport and partial reactions in Spinacia oleracea (spinach) leaves assessed as electron transport rate from water to DCPIP at 100 uM measured per mg of chlorophyll relative to untreated control. Details: scale not given: the % may be the effect or the level left.

For test [10], the system named is Spinacia oleracea. Put plainly: Inhibition of uncoupled electron transport from water to MV in Spinacia oleracea (spinach) leaves chloroplasts up to 300 uM using Clark type electrode system based method. The test is classed as functional, organism-based. The essentials:
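Water-to-MV electron transport measured with a Clark electrode in the basal medium (20 μg Chl/mL, 50 μM MV, 15 mM tricine-KOH pH 8.0, 1 min illumination), with 6 mM NH4Cl added as uncoupler.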

Test [11] has as its system Lolium perenne. Put plainly: Effect on biomass production in Lolium perenne (perennial ryegrass) assessed as plant dry weight at 100 uM measured 14 days post compound application relative to untreated control. Format: functional. The essentials:
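Greenhouse-grown plants (pots, watered daily, 25 to 30 °C) of similar size, sprayed at 15 (P. ixocarpa) or 18 (L. perenne) days after emergence. Compound taken from a 20 mM DMSO stock into aqueous 0.05% w/v Tween-20; controls were sprayed with water containing the same DMSO and Tween-20. Plants harvested at ground level, oven-dried at 65 °C to constant weight, then weighed.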

Test [12] concerns Physalis ixocarpa. Put plainly: Inhibition of photosynthetic efficiency in Physalis ixocarpa intact leaves assessed as reduction in PI(abs) level at 100 uM measured 72 hr post compound application. Format: functional. In a few lines:
as §2

The test system of test [13] is Physalis ixocarpa. Put plainly: Inhibition of photosynthetic efficiency in Physalis ixocarpa intact leaves assessed as reduction in PI(abs) level at 200 uM measured 48 hr post compound application. The test is classed as functional. The essentials:
as §2

For the compound `C[C@H]1C(=O)CC[C@@H]2[C@]1(C)CC[C@H]1[C@@]2(C)CC[C@@]2(C)[C@@H]3CC(C)(C)CC[C@]3(CO)CC[C@]12C` [CANOPHYLLOL], the inhibition entry in the test on Lolium perenne [1] and in the test on Physalis ixocarpa [8] was “inactive” throughout. Moreover, the Activity in [2] is 20%; in test [4] it was 0%; in the test with Spinacia oleracea [5], 116%; in test [6], 105%; in test [7] it was 100%; in test [9], 108%. The Activity in the test with Lolium perenne [11] is 117.1%. Besides, the IC50 in the test with Spinacia oleracea [3] was 124 µM. Further, the inhibition entry with Spinacia oleracea [10] is “Active”. The inhibition at 100 µM with Physalis ixocarpa [12] stood at 25%. Also, in the test with Physalis ixocarpa [13], the inhibition at 200 µM came to 10%.
